Among the data in ChEMBL document CHEMBL4308898, “Synthesis and biological evaluation of arylpiperazine derivatives as potential anti-prostate cancer agents” (Bioorg Med Chem, 2019) are inhibition and IC50 values, retold here.

The target in experiment [1] is T1, Androgen receptor (Homo sapiens) (UniProt P10275).
T1 sequence (whole entry): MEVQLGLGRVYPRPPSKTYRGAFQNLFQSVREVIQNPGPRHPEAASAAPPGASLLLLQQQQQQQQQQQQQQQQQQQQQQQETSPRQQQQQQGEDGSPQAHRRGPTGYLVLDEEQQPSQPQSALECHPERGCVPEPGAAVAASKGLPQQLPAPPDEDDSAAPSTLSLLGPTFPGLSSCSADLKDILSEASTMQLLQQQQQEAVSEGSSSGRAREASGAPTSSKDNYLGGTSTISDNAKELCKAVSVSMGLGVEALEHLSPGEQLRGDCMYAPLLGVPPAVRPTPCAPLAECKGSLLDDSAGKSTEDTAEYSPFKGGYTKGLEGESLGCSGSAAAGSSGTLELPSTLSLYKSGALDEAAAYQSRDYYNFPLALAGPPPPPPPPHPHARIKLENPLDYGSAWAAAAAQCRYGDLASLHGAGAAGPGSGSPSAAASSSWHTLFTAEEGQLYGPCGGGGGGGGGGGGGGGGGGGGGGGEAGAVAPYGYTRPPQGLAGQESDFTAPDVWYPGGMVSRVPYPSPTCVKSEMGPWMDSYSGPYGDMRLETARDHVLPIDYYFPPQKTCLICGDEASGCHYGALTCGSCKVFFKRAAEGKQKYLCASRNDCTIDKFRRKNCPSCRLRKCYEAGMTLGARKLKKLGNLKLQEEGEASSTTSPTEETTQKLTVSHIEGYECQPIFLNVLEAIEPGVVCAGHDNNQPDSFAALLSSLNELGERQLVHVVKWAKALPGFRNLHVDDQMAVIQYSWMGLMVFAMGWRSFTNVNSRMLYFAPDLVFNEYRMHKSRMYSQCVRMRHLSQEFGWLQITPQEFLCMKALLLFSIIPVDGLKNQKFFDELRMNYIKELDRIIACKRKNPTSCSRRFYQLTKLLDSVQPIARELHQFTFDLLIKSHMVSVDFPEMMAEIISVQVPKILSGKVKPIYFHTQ
As to conditions: at 10 µM.

The subject of the next experiment is PC-3. As to the kind of experiment: Antiproliferative activity against human PC3 cells after 24 hrs by CCK-8 assay. It counts as functional, cell-based. Conditions: PC-3, 24 h. A digest of the protocol:
(§1)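 Media with 10% FBS plus penicillin/streptomycin: RPMI1640 (DU145), F12 (LNCaP), DMEM (PC-3). Log-phase cells seeded at 1 × 10^5 cells/mL and grown 24 h at 37 °C, 5% CO2, then given various compound concentrations for 24 h. CCK-8 added for 1 h, absorbance read at 450 nm. Inhibition = (1 − OD treated/OD control) × 100%. IC50 from linear regression; three independent experiments.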
(In general: Tetrazolium assays rely on reduction of a dye to a coloured formazan, in cell work by metabolically active cells.)

A further experiment has as its system DU-145. The experiment can be described thus: Antiproliferative activity against human DU145 cells after 24 hrs by CCK-8 assay. Format: functional, cell-based. Conditions: DU-145, 24 h. A digest of the protocol:
as §1

A further experiment relates to LNCaP. As to the kind of experiment: Antiproliferative activity against human LNCAP cells after 24 hrs by CCK-8 assay. Format: functional, cell-based. In short, it runs like this:
as §1

The subject of another experiment is RWPE-1. The experiment can be described thus: Antiproliferative activity against human RWPE1 cells after 24 hrs by CCK-8 assay. It counts as cell-based. Conditions: RWPE-1, 24 h. In short, it runs like this:
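RWPE-1 grown in DMEM with 10% FBS, penicillin 100 U/mL and streptomycin 0.1 mg/mL at 37 °C, 5% CO2. Log-phase cells seeded at 1 × 10^5 cells/mL, cultured 24 h, then exposed to various compound concentrations for 24 h. CCK-8 added, 1 h at 37 °C, absorbance read at 450 nm. Inhibition = (1 − OD treated/OD control) × 100%. IC50 by linear regression of concentration-response curves. Three independent experiments.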

A further experiment concerns the target T2, Androgen receptor (Rattus norvegicus, UniProt P15207).
T2 sequence (P15207 whole entry): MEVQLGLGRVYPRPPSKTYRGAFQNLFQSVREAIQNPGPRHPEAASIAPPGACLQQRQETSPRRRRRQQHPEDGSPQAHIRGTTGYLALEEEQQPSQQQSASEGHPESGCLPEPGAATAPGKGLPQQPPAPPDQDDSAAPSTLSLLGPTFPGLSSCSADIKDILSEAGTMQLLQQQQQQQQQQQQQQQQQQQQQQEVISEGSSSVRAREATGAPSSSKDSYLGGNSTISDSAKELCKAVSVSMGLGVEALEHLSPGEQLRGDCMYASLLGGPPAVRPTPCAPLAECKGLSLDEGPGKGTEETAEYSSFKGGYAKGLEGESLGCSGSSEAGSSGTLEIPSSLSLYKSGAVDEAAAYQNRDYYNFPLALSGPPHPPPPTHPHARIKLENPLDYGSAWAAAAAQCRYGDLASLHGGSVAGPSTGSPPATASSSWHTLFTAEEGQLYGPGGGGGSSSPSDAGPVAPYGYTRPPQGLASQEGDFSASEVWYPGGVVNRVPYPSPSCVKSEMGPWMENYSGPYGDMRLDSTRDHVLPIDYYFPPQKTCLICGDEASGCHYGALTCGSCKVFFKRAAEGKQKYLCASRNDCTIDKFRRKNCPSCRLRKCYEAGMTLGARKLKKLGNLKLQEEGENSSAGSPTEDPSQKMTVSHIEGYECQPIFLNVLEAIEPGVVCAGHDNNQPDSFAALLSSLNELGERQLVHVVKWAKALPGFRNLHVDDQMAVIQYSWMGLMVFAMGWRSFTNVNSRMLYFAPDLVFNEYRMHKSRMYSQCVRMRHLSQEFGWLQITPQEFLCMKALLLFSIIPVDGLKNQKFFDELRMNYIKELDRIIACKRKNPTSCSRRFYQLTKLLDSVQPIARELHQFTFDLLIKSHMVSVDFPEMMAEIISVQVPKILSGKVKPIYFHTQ
The experiment can be described thus: Displacement of fluormone-AL Green from His-tagged/GST-fused recombinant rat androgen receptor LBD expressed in insect cells measured after 4 hrs by fluorescence polarization assay. In general terms: Polarisation of emitted light reports the rotation of a fluorescent probe.

Activity calls are given as the source filed them. No cut-off for these calls is given here.

Broadly, the inhibition is how much of the control response was suppressed. For the compound `C[C@]12C=CC3=C4CCC(=O)C=C4CC[C@H]3[C@@H]1CC[C@@]2(C)O`, the inhibition entry in experiment [1] was “inactive”.

In general, IC50 refers to the concentration at which inhibition is half-maximal. Consider `CCOc1ccc(OCCc2ccc(CN3CCN(c4ccccc4)CC3)cc2)cc1`, for which the IC50 was > 50 µM in the experiment on PC-3, 14.2 µM in the experiment on DU-145, > 50 µM with LNCaP and > 50 µM in the experiment on RWPE-1.

Take `Clc1ccc(OCCc2ccc(CN3CCN(c4ccccc4)CC3)cc2)cc1Cl`: the IC50 with PC-3 is 23 µM; with DU-145 it was 5.36 µM; in the experiment with LNCaP, 19.8 µM; in the experiment on RWPE-1 it was > 50 µM. In experiment [1], the inhibition was 41.1%.

Turning to `Clc1ccccc1OCCc1ccc(CN2CCN(c3ccccc3)CC2)cc1`, the IC50 was > 50 µM in the experiment with PC-3, 38.6 µM in the experiment on DU-145, > 50 µM in the experiment with LNCaP and > 50 µM in the experiment with RWPE-1.

For the compound `Cc1ccccc1OCCc1ccc(CN2CCN(c3ccccc3)CC2)cc1`, the IC50 with PC-3 is 15.1 µM; with DU-145 it was 29.2 µM; in the experiment on LNCaP, 34.9 µM; in the experiment on RWPE-1, > 50 µM.

On to `Cc1cc(C)cc(OCCc2ccc(CN3CCN(c4ccccc4)CC3)cc2)c1`, for which the IC50 was found to be 2.99 µM with PC-3, 3.44 µM in the experiment on DU-145, 7.43 µM in the experiment with LNCaP and 4.86 µM in the experiment with RWPE-1. Also, the inhibition in experiment [1] was 16.7%.

For the compound `COc1ccccc1N1CCN(CC(O)COc2cccc3ccccc23)CC1` (stereo not drawn) [NAFTOPIDIL], the IC50 in the experiment with RWPE-1 is > 50 µM.

On to `N#Cc1ccc(OCCc2ccc(CN3CCN(c4ccccc4)CC3)cc2)cc1`, for which the IC50 is 1.05 µM in the experiment on PC-3; 46.2 µM in the experiment on DU-145; 43.6 µM in the experiment on LNCaP; > 50 µM with RWPE-1; 4.22 µM on Androgen receptor. Also, the inhibition in experiment [1] came to 47.2%.

With `Brc1ccccc1OCCc1ccc(CN2CCN(c3ccccc3)CC2)cc1`, the IC50 in the experiment with PC-3 was > 50 µM; in the experiment with DU-145, 11.6 µM; in the experiment on LNCaP, 41.9 µM; in the experiment on RWPE-1, > 50 µM.

Turning to `Cc1ccc(OCCc2ccc(CN3CCN(c4ccccc4)CC3)cc2)cc1C`, the IC50 in the experiment on PC-3 amounted to 6.72 µM; with DU-145, 15.6 µM; in the experiment on LNCaP it was 17.6 µM; with RWPE-1, 12.3 µM.

Turning to `FC(F)(F)c1ccc(OCCc2ccc(CN3CCN(c4ccccc4)CC3)cc2)cc1`, the IC50 in the experiment on PC-3 worked out at 4.96 µM; in the experiment on DU-145, 4.81 µM; in the experiment on LNCaP, 8.76 µM; in the experiment on RWPE-1, 13.2 µM; on Androgen receptor, 4.03 µM. In addition, the inhibition in experiment [1] was found to be 48.2%.

With `c1ccc(N2CCN(Cc3ccc(CCOc4ccc5c(c4)CCCC5)cc3)CC2)cc1`, the IC50 in the experiment with PC-3 was > 50 µM; in the experiment with DU-145, 40.4 µM; in the experiment on LNCaP, > 50 µM; with RWPE-1, > 50 µM.

Consider `CC(C)c1ccc(OCCc2ccc(CN3CCN(c4ccccc4)CC3)cc2)cc1`, for which the IC50 was > 50 µM in the experiment on PC-3, 6.4 µM with DU-145, > 50 µM with LNCaP and > 50 µM in the experiment on RWPE-1. The inhibition in experiment [1] worked out at 40.2%.

Consider `N#Cc1ccc(OCCc2ccc(CN3CCN(c4ccccc4)CC3)cc2)c(F)c1`, for which the IC50 in the experiment with PC-3 is > 50 µM; in the experiment with DU-145, 0.77 µM; with LNCaP, > 50 µM; in the experiment on RWPE-1, > 50 µM. Moreover, the inhibition in experiment [1] stood at 24.5%.

With `Fc1ccc(OCCc2ccc(CN3CCN(c4ccccc4)CC3)cc2)cc1`, the IC50 in the experiment with PC-3 was found to be 5.7 µM; with DU-145, 6.86 µM; in the experiment on LNCaP, 7.83 µM; with RWPE-1, 4.62 µM. The compound also registered an inhibition in experiment [1] of 35.1%.

Turning to `c1ccc(N2CCN(Cc3ccc(CCOc4cccc5ccccc45)cc3)CC2)cc1`, the IC50 in the experiment on PC-3 amounted to 4.72 µM; with DU-145 it was 16 µM; with LNCaP it was 8.92 µM; in the experiment on RWPE-1, 12.2 µM. The same compound showed an inhibition in experiment [1] of 32.5%.

On to `Clc1cc(Cl)cc(OCCc2ccc(CN3CCN(c4ccccc4)CC3)cc2)c1`, for which the IC50 in the experiment on PC-3 amounted to 10.1 µM; in the experiment with DU-145, 13.2 µM; with LNCaP it was 19.4 µM; with RWPE-1, 47.2 µM.

With `COc1ccccc1OCCc1ccc(CN2CCN(c3ccccc3)CC2)cc1`, the IC50 with PC-3, with DU-145, in the experiment on LNCaP and in the experiment on RWPE-1 was > 50 µM each time.

With `c1ccc(N2CCN(Cc3ccc(CCOc4cccc5c4CCCC5)cc3)CC2)cc1`, the IC50 turned out to be 17.7 µM in the experiment with PC-3, 12.2 µM in the experiment with DU-145, 19.3 µM in the experiment on LNCaP and 27.8 µM in the experiment on RWPE-1.

Consider `Clc1ccc(OCCc2ccc(CN3CCN(c4ccccc4)CC3)cc2)cc1`, for which the IC50 with PC-3 was found to be 3.59 µM; with DU-145, 9.2 µM; in the experiment on LNCaP it was 8.64 µM; in the experiment with RWPE-1 it was 4.76 µM. This compound also came in with an inhibition in experiment [1] of 32.4%.

For `Brc1ccc(OCCc2ccc(CN3CCN(c4ccccc4)CC3)cc2)cc1`, the IC50 was determined as 6.69 µM with PC-3, 10.1 µM in the experiment on DU-145, 13.5 µM in the experiment with LNCaP and 15.7 µM with RWPE-1.

Turning to `c1ccc(OCCc2ccc(CN3CCN(c4ccccc4)CC3)cc2)cc1`, the IC50 is 8.2 µM with PC-3, 9.82 µM with DU-145, 6.67 µM in the experiment on LNCaP and > 50 µM in the experiment on RWPE-1. In experiment [1], this compound showed an inhibition of 40.6%.

Regarding `Fc1ccccc1OCCc1ccc(CN2CCN(c3ccccc3)CC2)cc1`, the IC50 in the experiment with PC-3 amounted to 48.8 µM; with DU-145 it was 7.21 µM; in the experiment with LNCaP, 17.8 µM; in the experiment on RWPE-1 it was 19.7 µM.

On to `FC(F)(F)c1ccccc1OCCc1ccc(CN2CCN(c3ccccc3)CC2)cc1`, for which the IC50 in the experiment on PC-3 was > 50 µM; in the experiment on DU-145 it was 9.43 µM; in the experiment with LNCaP, 32.2 µM; in the experiment with RWPE-1 it was > 50 µM.

Consider `CC(C)(C)NC(=O)[C@H]1CC[C@H]2[C@@H]3CC[C@H]4NC(=O)C=C[C@]4(C)[C@H]3CC[C@]12C` [FINASTERIDE], for which the IC50 in the experiment on DU-145 came out at 14.5 µM; in the experiment with LNCaP, 13.5 µM.

Regarding `N#Cc1ccccc1OCCc1ccc(CN2CCN(c3ccccc3)CC2)cc1`, the IC50 with PC-3 was > 50 µM; in the experiment on DU-145, 2.51 µM; in the experiment on LNCaP it was > 50 µM; in the experiment on RWPE-1, > 50 µM. In addition, the inhibition in experiment [1] was 32.1%.

`CC(C)(C)c1ccc(OCCc2ccc(CN3CCN(c4ccccc4)CC3)cc2)cc1`: the IC50 came to 4.86 µM with PC-3, 28 µM in the experiment on DU-145, 17.9 µM in the experiment with LNCaP and 21.1 µM with RWPE-1.
